Screens: PubChem, Johns Hopkins Ion Channel Center
A selection: hits, their analogues and other compounds. The true share with any hit is near 3.1%.
KCNK9 inh – inhibitors of human KCNK9 two-pore domain potassium channel. B-score at 10 µM. hit rate 1.2% among 310,000. Q9NPC2. HEK293 KCNK9, FluxOR thallium flux fluorescence; active compounds read low;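 active = ratio B-score over 3 SD below the library mean, with starting fluorescence within 5 SD of its mean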;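 note: negative B-score means less thallium flux so channel inhibition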
Target sequence (Q9NPC2 whole entry, looked up, the tested form may be a part): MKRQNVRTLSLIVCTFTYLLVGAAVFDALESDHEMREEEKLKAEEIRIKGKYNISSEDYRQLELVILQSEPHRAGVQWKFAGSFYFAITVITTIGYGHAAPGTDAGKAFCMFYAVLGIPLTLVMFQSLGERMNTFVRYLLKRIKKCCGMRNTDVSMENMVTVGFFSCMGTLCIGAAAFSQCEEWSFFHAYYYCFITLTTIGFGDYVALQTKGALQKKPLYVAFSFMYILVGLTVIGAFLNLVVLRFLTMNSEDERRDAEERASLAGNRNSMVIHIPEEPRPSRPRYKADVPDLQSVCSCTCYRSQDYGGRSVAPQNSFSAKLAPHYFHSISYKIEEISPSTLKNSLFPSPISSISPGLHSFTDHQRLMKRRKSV
KCNQ1 inh – human KCNQ1 channel inhibition; P51787; CHO-K1 KCNQ1, FluxOR thallium flux fluorescence; active compounds read high; B-score at 10 µM; hit rate 1.3% among 310,000; AID 2642;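 active = compounds whose thallium flux B-score, printed positive for inhibition, exceeds three library SD while starting fluorescence stays within three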;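 note: channel opened by potassium depolarization with thallium stimulus after 20 min compound exposure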
KCNK3 inh – human KCNK3 channel inhibition, primary screen | O14649 | CHO-KCNK3 thallium flux, FluxOR fluorescence; active compounds read low | B-score at 10 µM | hit rate 0.84% among 340,000;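 active = B-score under library mean minus 4 SD, starting fluorescence ratio at most library mean plus 5 SD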;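 note: more negative B-score means stronger inhibition of thallium flux through KCNK3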
KCNQ1 pot – potentiators or activators of human KCNQ1 potassium channel | AID 2648 | hit rate 0.35% among 310,000 | CHO-K1 KCNQ1, thallium flux FluxOR fluorescence; active compounds read high | B-score at 10 µM | P51787;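 active = fluorescence ratio B-score, a plate-corrected score, at least three library SD, with initial intensity B-score within 5 SD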
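Material: CHO-K1 cells stably expressing KCNQ1. Medium: assay buffer for compound exposure, DMSO matched across wells. Reagent: K+/Tl+ depolarizing stimulus. Compound dosing: single-concentration screen. Times: 37 °C overnight plating, 90-min dark dye load, 20-min compound pretreatment. Technique: FluxOR Tl+ flux fluorescence.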
hERG protect – hERG (human) protection from proarrhythmic block | activation (rescue from dofetilide block), less the hit threshold, % at 10 µM | Q12809 | AID 1511 | CHO-hERG, FluxOR thallium flux, dofetilide IC70 present | hit rate 0.51% among 310,000;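 active = activation above the mean of controls blocked by dofetilide plus 5 SD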;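 note: thallium influx through hERG after potassium depolarization seen as dye fluorescence rise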
KCNK9 inh conf – human KCNK9 inhibitor confirmation. shares compounds with KCNK9 inh. HEK293 KCNK9 cells, FluxOR thallium flux fluorescence. inhibition, % at 10 µM. hit rate 43% among 4,900. AID 492992;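 active = thallium signal inhibited by more than 5 SD of the compound-free buffer control wells, on both duplicate plates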;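 note: 0% = assay buffer control wells without compound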
Kir21 sel – tests whether KCNK9 modulators also affect mouse Kir2.1 | shares compounds with KCNK9 inh | Kir2.1 cells, FluxOR thallium flux fluorescence | inhibition, % at 10 µM | hit rate 4% among 4,900 | AID 492993;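 active = thallium signal drop more than 5 SD beyond the mean of the no-compound control wells, seen in both duplicate plates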;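 note: signal is fluorescence rise after thallium addition divided by baseline fluorescence; plate controls were assay buffer only for no effect and full block by chlorpromazine control for full effect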
KCNK9 uninduced – second counter-screen for KCNK9 modulators: effect in non-induced cells; shares compounds with KCNK9 inh; inhibition, % at 10 µM; hit rate 40% among 4,900; non-induced KCNK9-HEK293, FluxOR thallium flux;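 active = thallium signal drop beyond 5 SD of the untreated control mean, on both duplicate plates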;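 note: plate controls were buffer only IC0 wells for no effect and SID17386958 at its maximal inhibitory level for full effect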
An asterisk follows results filed as active; i = inactive; · = not tested or not shown.

SMILES | KCNK9 inh | KCNQ1 inh | KCNK3 inh | KCNQ1 pot | hERG protect | KCNK9 inh conf | Kir21 sel | KCNK9 uninduced
CC(=O)Nc1ccc2nc(-c3cccn3C)[nH]c2c1 | i | i | i | i | -4 | · | · | ·
Cc1ccc(NC(=O)c2ccc3nccnc3c2)c(C)c1 | i | i | i | i | -3 | · | · | ·
Cc1ccc(C)c(NS(=O)(=O)c2cc(C(=O)N3CCCC3)ccc2Cl)c1 | i | i | i | i | -11 | · | · | ·
Cc1ccc(S(=O)(=O)Nc2ccc(C(=O)N3CCN(c4ccccc4O)CC3)cc2)cc1[N+](=O)[O-] | i | i | i | i | -9 | · | · | ·
CC(=O)Oc1cc(C)cc2oc(=O)cc(-c3ccccc3)c12 | i | i | i | i | -7 | · | · | ·
COc1cc(OC)cc(-c2cc3nc4c(c(N5CCN(c6ncccn6)CC5)n3n2)CCCC4)c1 | -8.3* | i | -10* | i | -10 | 31%* | i | 34%*
CCOc1cccc(-c2c(C(=O)N/N=C/c3ccc(C)s3)nnn2-c2nonc2N)c1 | i | i | i | i | -14 | · | · | ·
c1coc(CN(Cc2cccs2)Cc2nnnn2C2CCCCC2)c1 | i | i | i | i | -3 | · | · | ·
CC(=O)N1N=C(c2ccncc2)CC1c1ccccc1O (stereo not drawn) | i | i | i | i | -6 | · | · | ·
O=c1c2ccccc2oc2ccc(-c3ccc4cc[nH]c4c3)cc12 | · | · | i | · | · | · | · | ·
CCOC(=O)c1c(NC(=O)CSc2nnc(Cc3ccccc3)o2)sc(C)c1C | i | i | i | i | -6 | i | i | i
O=c1cc(Cl)nc2ccccn12 | · | · | i | · | · | · | · | ·
COc1ccc(N2C(=O)/C(=C\c3ccco3)N=C2SCC(=O)NC(C)(C)C)cc1Cl | -9.1* | i | i | i | -6 | 44%* | i | 33%*
COC(=O)c1cccc(NC(=O)c2cnn(C)c2)c1 | i | i | i | i | -10 | · | · | ·
CCc1ccc(NSc2ccccc2[N+](=O)[O-])cc1 | -8.8* | i | i | i | -7 | 42%* | i | 28%*
Cc1ccc(S(=O)(=O)Oc2ccccc2/C=N/N=C(N)N)cc1 | i | i | i | i | -20 | · | · | ·
CCn1c(CCCOc2ccc(Cl)cc2Cl)n[nH]c1=S | i | i | i | i | -7 | · | · | ·
COc1ccc(C(=O)C2CCCN(C(=O)c3cccc(Cl)c3F)C2)cc1OC (stereo not drawn) | i | i | i | i | -8 | i | i | i
Cc1cccc(C(=O)NC(=S)Nc2ccc(Cc3ccncc3)cc2)c1 | i | i | i | i | -4 | i | i | i
COc1ccc(C(=O)C2CCCN(Cc3cccn3-c3nccs3)C2)cc1F (stereo not drawn) | i | i | i | i | -21 | i | i | i
COc1ccccc1C(=O)/C=C/c1ccc(N2CCCCC2)c([N+](=O)[O-])c1 | -10* | i | i | i | -4 | 50%* | i | 31%*
Cc1cccc(C(=O)NC(=S)NC(C)c2ccccc2)c1 (stereo not drawn) | i | i | i | i | -9 | i | i | i
NC(=O)c1ccc(NC(=O)COC(=O)c2ccc(Br)o2)cc1 | · | · | i | · | · | · | · | ·
Cc1ccc(S(=O)(=O)NC(C)C(c2cccs2)N2CCN(C)CC2)cc1 (stereo not drawn) | i | i | i | i | -1 | · | · | ·
CCc1nc2ccccc2nc1N1CCN(S(=O)(=O)c2c(C)cc(Cl)cc2C)CC1 | i | i | i | i | -10 | i | i | i
SMILES | KCNK9 inh | KCNQ1 inh | KCNK3 inh | KCNQ1 pot | hERG protect | KCNK9 inh conf | Kir21 sel | KCNK9 uninduced
COc1ccc(NC(=O)COc2ccccc2F)cc1S(=O)(=O)N1CCCCC1 | -9.6* | i | i | i | -14 | i | i | i
COc1ccc(CNC(=O)/C(C#N)=C2\N=C(NC(=O)c3cccs3)c3ccccc32)cc1 | i | i | i | i | -8 | i | i | i
Cc1ccc(Nc2nnc(SCC(=O)Nc3cc(C(=O)O)ccc3C)s2)c(C)c1 | i | i | i | i | -13 | · | · | ·
CCCOP(=O)(c1ccccc1)c1ccccc1 | i | i | i | i | -5 | · | · | ·
COc1ccc(CC2(CO)CCN(Cc3cccn3-c3ccccn3)CC2)cc1 | i | i | i | i | -23 | · | · | ·
NC(c1ccccc1)c1cccnc1 (stereo not drawn) | i | i | i | i | -1 | · | · | ·
CC(C)(C)C(=O)Nc1ccccc1C(=O)OCC(=O)c1ccc2c(c1)OCCO2 | -18* | i | i | i | -1 | 62%* | i | 32%*
COc1ccc(CCNC(=O)CCNC(=O)N2CC(=O)Nc3ccccc32)cc1OC | i | i | i | i | -6 | · | · | ·
CC12CCC(=O)C=C1CCC1C2C(O)CC2(C)C(c3csc(N)n3)CCC12 (stereo not drawn) | · | · | i | · | · | · | · | ·
CCc1ccccc1NC(=O)/C(C#N)=C/c1ccc(Sc2ccccc2)o1 | -14* | i | i | i | -7 | 53%* | i | 51%*
COc1ccc(OCC(=O)NC(=S)Nc2ccccc2F)cc1 | i | i | i | i | -2 | i | i | i
CCSc1nsc(NC(=O)Nc2ccccc2F)n1 | i | i | i | i | -7 | · | · | ·
COc1ccc(Cn2c(=O)sc3ccccc32)cc1 | i | i | i | i | -8 | · | · | ·
O=C(c1ccccc1)c1ccccc1NC(=O)C1CCCN1Cc1ccccc1 (stereo not drawn) | -9.5* | i | i | i | -11 | 58%* | i | 38%*
O=C(Cc1ccsc1)NCc1ccccc1F | i | i | i | i | -7 | · | · | ·
Clc1ccccc1CN(Cc1ccco1)Cc1nnnn1C1CCCC1 | -9.9* | i | i | i | -5 | 60%* | 47%* | 41%*
CN(Cc1ccccn1)Cc1cn(Cc2ccccc2)nc1-c1ccc2c(c1)OCO2 | i | i | i | i | -10 | · | · | ·
COc1cccc(-n2nnc3c(=O)n(CC(=O)N4CCC(Cc5ccccc5)CC4)cnc32)c1 | i | i | i | i | -10 | · | · | ·
COc1ccc(N(CC(=O)NC2CC3CCC2C3)S(=O)(=O)c2ccc(C)cc2)cc1OC (stereo not drawn) | i | i | i | i | -9 | · | · | ·
